Results as given in ChEMBL document CHEMBL4765271, “Design, synthesis and biological evaluation of 2,3-dihydro-5,6-dimethoxy-1H-inden-1-one and piperazinium salt hybrid derivatives as hAChE and hBuChE enzyme inhibitors” (Eur J Med Chem, 2020).
Activity calls are given as the source filed them. No cut-off for these calls is given here.

Experiments:
[1] = species: Homo sapiens; assay: Selectivity ratio of IC50 for human erythrocyte AChE to IC50 for human plasma BuChE
Method in brief: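 Ellman assay used cholinesterases from human blood. Inhibitor at five concentrations was pre-incubated 5 min at 37 °C in phosphate buffer pH 8 with DTNB (3.5 mM stock) and acetylthiocholine iodide substrate (7 mM stock). The reaction was started with enzyme and read as absorbance increase at 412 nm. Each run was done twice. The ratio is derived from the AChE and BuChE IC50 values.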

[2] = target: T1, Cholinesterase (Homo sapiens, UniProt P06276); assay: Inhibition of human plasma BuChE using butyrylthiocholine as substrate measured after 5 mins by Ellman's method
T1 sequence (P06276 whole entry): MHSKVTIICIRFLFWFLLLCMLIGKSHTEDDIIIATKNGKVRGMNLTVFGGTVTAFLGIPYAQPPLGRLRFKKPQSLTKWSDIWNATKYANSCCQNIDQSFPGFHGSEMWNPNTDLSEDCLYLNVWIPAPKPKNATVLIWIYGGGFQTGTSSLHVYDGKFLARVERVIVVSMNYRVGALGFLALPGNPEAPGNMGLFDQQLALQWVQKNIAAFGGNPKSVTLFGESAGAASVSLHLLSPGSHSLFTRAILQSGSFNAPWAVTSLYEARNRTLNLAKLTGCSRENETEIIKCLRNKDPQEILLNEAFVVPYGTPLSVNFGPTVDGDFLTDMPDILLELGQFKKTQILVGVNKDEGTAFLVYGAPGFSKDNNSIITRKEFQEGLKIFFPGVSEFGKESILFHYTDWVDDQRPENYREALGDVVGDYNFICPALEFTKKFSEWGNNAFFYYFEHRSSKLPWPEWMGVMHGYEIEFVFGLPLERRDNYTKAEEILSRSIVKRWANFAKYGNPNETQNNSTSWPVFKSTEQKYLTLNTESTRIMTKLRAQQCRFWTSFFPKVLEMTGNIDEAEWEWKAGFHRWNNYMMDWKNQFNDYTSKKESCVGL

[3] = target: T2, Acetylcholinesterase (Homo sapiens, UniProt P22303); assay: Inhibition of human erythrocyte AChE using acetylthiocholine as substrate measured after 5 mins by Ellman's method
T2 sequence (P22303 whole entry): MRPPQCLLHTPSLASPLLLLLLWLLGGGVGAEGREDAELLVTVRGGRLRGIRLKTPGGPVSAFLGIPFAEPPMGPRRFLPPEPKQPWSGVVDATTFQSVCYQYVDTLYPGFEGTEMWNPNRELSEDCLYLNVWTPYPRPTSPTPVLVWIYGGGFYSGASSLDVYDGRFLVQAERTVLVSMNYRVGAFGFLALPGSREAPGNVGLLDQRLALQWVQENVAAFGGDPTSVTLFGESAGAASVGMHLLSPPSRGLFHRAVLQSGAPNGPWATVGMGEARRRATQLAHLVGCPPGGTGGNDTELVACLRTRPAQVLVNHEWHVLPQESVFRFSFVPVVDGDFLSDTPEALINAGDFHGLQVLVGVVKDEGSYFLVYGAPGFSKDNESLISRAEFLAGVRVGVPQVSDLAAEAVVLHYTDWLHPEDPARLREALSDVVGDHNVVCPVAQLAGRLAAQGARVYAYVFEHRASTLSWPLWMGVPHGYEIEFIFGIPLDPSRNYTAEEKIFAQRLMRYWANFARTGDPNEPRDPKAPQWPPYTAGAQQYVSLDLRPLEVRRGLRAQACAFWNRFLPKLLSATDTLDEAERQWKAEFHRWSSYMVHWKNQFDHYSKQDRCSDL

[4] = target: T2, Acetylcholinesterase
[5] = target: T2, Acetylcholinesterase; assay: Non competitive inhibition of human erythrocyte AChE using varying levels of acetylthiocholine iodide as substrate by Lineweaver-Burk plot analysis
[6] = system: SH-SY5Y; assay: Cytotoxicity against human SH-SY5Y cells measured after 48 hrs by MTT assay; type: ADME, cell-based
[7] = target: T1, Cholinesterase; assay: Non competitive inhibition of human plasma BuChE using varying levels of butyrylthiocholine iodide as substrate by Lineweaver-Burk plot analysis
[8] = system: MCF7; assay: Cytotoxicity against human MCF7 cells after 48 hrs by MTT assay; type: ADME, cell-based; conditions: MCF7, 48 h
[9] = system: HFF; assay: Cytotoxicity against HFF cells assessed as reduction in cell viability incubated for 48 hrs by MTT assay; type: ADME, cell-based; conditions: Homo sapiens
[10] = target: T2, Acetylcholinesterase; assay: Inhibition of human erythrocyte AChE at 100 uM using acetylthiocholine as substrate measured after 5 mins by Ellman's method relative to control
Method in brief: (§1)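 Ellman spectrophotometric assay using cholinesterases from human blood. The 1 ml medium held pH 8 phosphate buffer, DTNB (3.5 mM stock), thiocholine substrate (7 mM stock) and inhibitor. It was preincubated 5 min at 37 °C, then started by adding enzyme. Absorbance increase was read at 412 nm over 5 min intervals against control cuvettes. Each experiment was run twice.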

[11] = target: T1, Cholinesterase; assay: Inhibition of human plasma BuChE at 100 uM using butyrylthiocholine as substrate measured after 5 mins by Ellman's method relative to control; method in brief: as §1
[12] = system: PC-12; assay: Antioxidant activity in amyloid beta (1 to 42)-induced oxidative stress in rat PC-12 cells assessed as reduction in ROS formation measured after 24 hrs by DAPI staining based TUNEL assay; type: functional, cell-based
Method in brief: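 Aβ(1-42) (5 μM) treated PC12 cells, with compound at 1 or 10 μM, fixed in 4% paraformaldehyde (1 h), blocked with […], then permeabilized with 0.1% Triton X-100/0.1% sodium citrate on ice. TUNEL reaction 60 min at 37 °C, DAPI nuclear counterstain, imaged by fluorescence/confocal microscopy.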

[13] = system: PC-12; assay: Antioxidant activity in amyloid beta (1 to 42)-induced oxidative stress in rat PC-12 cells assessed as reduction in ROS formation by measuring apoptotic index at 1 uM measured after 24 hrs by DAPI staining based TUNEL assay (reference value: 60 +/- 10); type: functional
[14] = system: PC-12; assay: Antioxidant activity in amyloid beta (1 to 42)-induced oxidative stress in rat PC-12 cells assessed as reduction in ROS formation measured after 24 hrs by DCFH-DA staining based fluorescence spectrophotometric assay; type: functional, cell-based
Method in brief: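 Intracellular ROS: PC12 cells given 5 μM Aβ(1-42) with or without compound (1 or 10 μM), then loaded with 10 μM DCFH-DA for 5 min at room temperature. DCF fluorescence read at ex 485/em 530 nm, with DAPI counterstain (ex 358/em 461) for microscopy.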

[15] = system: PC-12; assay: Antioxidant activity in amyloid beta (1 to 42)-induced oxidative stress in rat PC-12 cells assessed as increase in TAC level at 1 to 10 uM in presence of ABTS by spectrophotometric assay; type: functional, cell-based; conditions: dose 1-10 µM
Method in brief: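 Total antioxidant capacity measured with the ABTS/myoglobin method: 10 mM PBS pH 7.2, myoglobin, ABTS (300 μM final) and diluted sample or Trolox held 3 min at 25 °C. The reaction was started and absorbance read at 450 nm for 5 min at 25 °C. Cells were treated with 5 μM Aβ(1-42) with or without compound.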

[16] = system: PC-12; assay: Antioxidant activity in amyloid beta (1 to 42)-induced oxidative stress in rat PC-12 cells assessed as reduction in ROS formation by measuring DCF fluorescence intensity at 1 uM measured after 24 hrs by DCFH-DA staining based fluorescence spectrophotometric assay (reference value: 51 +/- 11); type: functional
[17] = system: PC-12; assay: Cytoprotective activity against amyloid beta (1 to 42)-induced toxicity in rat PC-12 cells assessed as decrease in MDA level measured after 8 hrs by TBARS assay; type: functional, cell-based
Method in brief: (§2)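 Cells seeded in six-well plates, exposed to 5 μM Aβ(1-42) with or without compound (1 or 10 μM) for 8 h. They were collected and sonicated on ice, then lysed with SDS. TBA reagent added and heated at 95 °C for 45-60 min. MDA read by TBARS absorbance at 535 nm.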

[18] = system: PC-12; assay: Cytoprotective activity against amyloid beta (1 to 42)-induced toxicity in rat PC-12 cells assessed as decrease in LDH level at 10 uM by spectrophotometric assay relative to control; type: functional; design: scale not given: the % may be the effect or the level left
Method in brief: (§3)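 PC12 cells exposed to 5 μM Aβ(1-42) in serum-free DMEM 24 h at 37 °C, then compound (1 or 10 μM) added for 24 h. LDH in culture medium measured as rate of NADH oxidation (pyruvate→lactate), read as absorbance decrease at 340 nm. Expressed as leakage into medium relative to total LDH.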

[19] = target: T2, Acetylcholinesterase; assay: Mixed type inhibition of human erythrocyte AChE using varying levels of acetylthiocholine iodide as substrate by Lineweaver-Burk plot analysis
[20] = system: PC-12; assay: Antioxidant activity in amyloid beta (1 to 42)-induced oxidative stress in rat PC-12 cells assessed as reduction in ROS formation by measuring apoptotic index at 10 uM measured after 24 hrs by DAPI staining based TUNEL assay (reference value: 60 +/- 10); type: functional
[21] = system: PC-12; assay: Antiinflammatory activity in amyloid beta (1 to 42)-induced cytokine production in rat PC-12 cells assessed as decrease in TNFalpha mRNA level by SYBR green dye based RT-PCR analysis; type: functional, cell-based
Method in brief: (§4)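 PC12 cells (7-day cultures, DMEM with 7% FBS, 7% horse serum) exposed to 5 μM Aβ(1-42) in serum-free DMEM for 24 h at 37 °C, 5% CO2, then compound at 1 or 10 μM for 24 h. Total RNA isolated, reverse transcribed, and IL-1β and TNF-α mRNA quantified by SYBR Green real-time PCR; 2^-ΔΔCT method relative to β-actin.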

[22] = system: PC-12; assay: Cytoprotective activity against amyloid beta (1 to 42)-induced toxicity in rat PC-12 cells assessed as decrease in LDH level at 1 uM by spectrophotometric assay relative to control; type: functional; design: scale not given: the % may be the effect or the level left; method in brief: as §3
[23] = system: PC-12; assay: Protection against amyloid beta (1 to 42)-induced toxicity in rat PC-12 cells assessed as increase in cell viability measured after 24 hrs by transmission electron microscopy; type: functional, cell-based
Method in brief: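 PC12 cells incubated with 5 μM Aβ(1-42), with or without compound at 1 or 10 μM, at 37 °C for 24 h. Cell morphology and viability were compared by transmission electron microscopy.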

[24] = system: PC-12; assay: Cytoprotective activity against amyloid beta (1 to 42)-induced toxicity in rat PC-12 cells assessed as decrease in LDH level by spectrophotometric assay; type: functional, cell-based; method in brief: as §3
[25] = system: PC-12; assay: Cytoprotective activity against amyloid beta (1 to 42)-induced toxicity in rat PC-12 cells assessed as decrease in MDA level at 1 to 10 uM measured after 8 hrs by TBARS assay relative to control; type: functional; design: scale not given: the % may be the effect or the level left; conditions: dose 1-10 µM; method in brief: as §2
[26] = system: PC-12; assay: Antiinflammatory activity in amyloid beta (1 to 42)-induced cytokine production in rat PC-12 cells assessed as decrease in IL-1beta mRNA level by SYBR green dye based RT-PCR analysis; type: functional, cell-based; method in brief: as §4
[27] = system: PC-12; assay: Antioxidant activity in amyloid beta (1 to 42)-induced oxidative stress in rat PC-12 cells assessed as reduction in ROS formation by measuring DCF fluorescence intensity at 10 uM measured after 24 hrs by DCFH-DA staining based fluorescence spectrophotometric assay (reference value: 51 +/- 11); type: functional

Compound: COc1cc2c(cc1OC)C(=O)/C(=C/c1ccc(N3CC[N+](C)(Cc4ccccc4Br)CC3)cc1)C2
- Ratio IC50 [1]: 0.38
- IC50 [2]: 1.4 µM
- IC50 [3]: 0.54 µM

Compound: COc1cc2c(cc1OC)C(=O)/C(=C/c1ccc(N3CC[N+](C)(Cc4ccccc4)CC3)cc1)C2
- Ratio IC50 [1]: 0.86
- Kinact [4]: 0.5 µM
- Ki [5]: 0.5 µM
- IC50 [6]: 1.28 µM
- IC50 [2]: 0.43 µM
- Ki [7]: 0.4 µM
- IC50 [3]: 0.37 µM
- IC50 [8]: 1.2 µM
- IC50 [9]: 2.4 µM

Compound: COc1cc2c(cc1OC)C(=O)/C(=C/c1ccc(N3CC[N+](C)(Cc4ccccc4Cl)CC3)cc1)C2
- Ratio IC50 [1]: 0.22
- IC50 [2]: 2.16 µM
- IC50 [3]: 0.48 µM

Compound: COc1cc2c(cc1OC)C(=O)/C(=C/c1ccc(OCCCCBr)cc1)C2
- inhibition [10]: 27.8%
- inhibition [11]: 0%

Compound: COc1cc2c(cc1OC)C(=O)/C(=C/c1ccc(N3CC[N+](C)(Cc4cccc(Cl)c4)CC3)cc1)C2.[Br-]
- Ratio IC50 [1]: 0.74
- Activity [12]: Dose-dependent effect
- Activity_index [13]: 50
- Activity [14]: Dose-dependent effect
- Activity [15]: Active
- Flu intensity [16]: 51
- Activity [17]: Dose-dependent effect
- Activity [18]: 27.5%
- Ki [19]: 1 µM
- Kinact [19]: 0.5 µM
- IC50 [6]: 1.23 µM
- Activity_index [20]: 35
- IC50 [2]: 0.43 µM
- Ki [7]: 0.5 µM
- Activity [21]: Dose-dependent effect
- IC50 [3]: 0.32 µM
- Activity [22]: 16.6%
- Activity [23]: Dose-dependent effect
- IC50 [8]: 1.52 µM
- Activity [24]: Dose-dependent effect
- IC50 [9]: 1.98 µM
- Activity [25]: 40.4%
- Activity [26]: Dose-dependent effect
- Flu intensity [27]: 38

Compound: CCCCCC[N+]1(C)CCN(c2ccc(/C=C3\Cc4cc(OC)c(OC)cc4C3=O)cc2)CC1
- Ratio IC50 [1]: 1.18
- IC50 [2]: 3.6 µM
- IC50 [3]: 4.25 µM

Compound: COc1cc2c(cc1OC)C(=O)/C(=C/c1ccc(N3CCN(C)CC3)cc1)C2
- inhibition [11]: 23.9%
- IC50 [3]: 0.32 µM

Compound: COc1cc2c(cc1OC)C(=O)/C(=C/c1ccc(OCCBr)cc1)C2
- inhibition [10]: 6.16%
- inhibition [11]: 5.16%

Compound: COc1cc2c(cc1OC)C(=O)/C(=C/c1ccc(N3CC[N+](C)(Cc4ccccn4)CC3)cc1)C2
- Ratio IC50 [1]: 0.12
- IC50 [2]: 3.24 µM
- IC50 [3]: 0.38 µM

Compound: COc1cc2c(cc1OC)C(=O)/C(=C/c1ccc(N3CC[N+](C)(Cc4cccc(Br)c4)CC3)cc1)C2
- Ratio IC50 [1]: 3.06
- IC50 [2]: 0.65 µM
- IC50 [3]: 1.99 µM

Compound: C=CC[N+]1(C)CCN(c2ccc(/C=C3\Cc4cc(OC)c(OC)cc4C3=O)cc2)CC1
- Ratio IC50 [1]: 0.02
- IC50 [2]: 25.2 µM
- IC50 [3]: 0.43 µM

Compound: CCCC[N+]1(C)CCN(c2ccc(/C=C3\Cc4cc(OC)c(OC)cc4C3=O)cc2)CC1
- Ratio IC50 [1]: 0.02
- IC50 [2]: 21.6 µM
- IC50 [3]: 0.54 µM

Compound: CCCCC[N+]1(C)CCN(c2ccc(/C=C3\Cc4cc(OC)c(OC)cc4C3=O)cc2)CC1
- Ratio IC50 [1]: 0.17
- IC50 [2]: 3.24 µM
- IC50 [3]: 0.54 µM

Compound: COc1cc2c(cc1OC)C(=O)/C(=C/c1ccc(N3CC[N+](C)(Cc4ccc(Br)cc4)CC3)cc1)C2
- Ratio IC50 [1]: 0.55
- IC50 [2]: 4.6 µM
- IC50 [3]: 2.55 µM

Compound: COc1cc2c(cc1OC)C(=O)/C(=C/c1ccc(N3CC[N+](C)(CCO)CC3)cc1)C2
- Ratio IC50 [1]: 0.17
- IC50 [2]: 6.48 µM
- IC50 [3]: 1.1 µM

Compound: CCC[N+]1(C)CCN(c2ccc(/C=C3\Cc4cc(OC)c(OC)cc4C3=O)cc2)CC1
- Ratio IC50 [1]: 0.11
- IC50 [2]: 20.2 µM
- IC50 [3]: 2.15 µM
